ChEMBL document CHEMBL1152488, “Synthesis and evaluation of pyrido[1,2-a]pyrimidines as inhibitors of nitric oxide synthases” (Eur J Med Chem, 2009)

Assays:
[1] = target: Nitric oxide synthase 1 (Rattus norvegicus) (UniProt P29476); test: Inhibition of rat recombinant nNOS expressed in Saccharomyces cerevisiae assessed as conversion of [gamma-14C]L-arginine to [14C]L-citrulline at 100 uM by radioactive assay relative to control; design: scale not given: the % may be the effect or the level left
Method in brief: (§1)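 Purified enzymes: rat nNOS from S. cerevisiae, murine iNOS and bovine eNOS from E. coli. Reaction 5 min at 37 °C in 50 mM Hepes pH 7.4 with DTT, 1 mM NADPH, H4B, FAD, FMN, [14C]L-arginine (2.5 µM L-arginine) and 100 µM compound in 1% DMSO. nNOS/eNOS also got 1 mM CaCl2 and CaM, which iNOS lacked. [14C]citrulline isolated on Dowex and counted by scintillation; % of DMSO control, n=3.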

[2] = target: T1, Nitric oxide synthase, inducible (Mus musculus) (UniProt P29477); test: Inhibition of mouse recombinant iNOS expressed in Escherichia coli assessed as conversion of [gamma-14C]L-arginine to [14C]L-citrulline at 100 uM by radioactive assay relative to control; design: scale not given: the % may be the effect or the level left; method in brief: as §1
T1 sequence (whole entry): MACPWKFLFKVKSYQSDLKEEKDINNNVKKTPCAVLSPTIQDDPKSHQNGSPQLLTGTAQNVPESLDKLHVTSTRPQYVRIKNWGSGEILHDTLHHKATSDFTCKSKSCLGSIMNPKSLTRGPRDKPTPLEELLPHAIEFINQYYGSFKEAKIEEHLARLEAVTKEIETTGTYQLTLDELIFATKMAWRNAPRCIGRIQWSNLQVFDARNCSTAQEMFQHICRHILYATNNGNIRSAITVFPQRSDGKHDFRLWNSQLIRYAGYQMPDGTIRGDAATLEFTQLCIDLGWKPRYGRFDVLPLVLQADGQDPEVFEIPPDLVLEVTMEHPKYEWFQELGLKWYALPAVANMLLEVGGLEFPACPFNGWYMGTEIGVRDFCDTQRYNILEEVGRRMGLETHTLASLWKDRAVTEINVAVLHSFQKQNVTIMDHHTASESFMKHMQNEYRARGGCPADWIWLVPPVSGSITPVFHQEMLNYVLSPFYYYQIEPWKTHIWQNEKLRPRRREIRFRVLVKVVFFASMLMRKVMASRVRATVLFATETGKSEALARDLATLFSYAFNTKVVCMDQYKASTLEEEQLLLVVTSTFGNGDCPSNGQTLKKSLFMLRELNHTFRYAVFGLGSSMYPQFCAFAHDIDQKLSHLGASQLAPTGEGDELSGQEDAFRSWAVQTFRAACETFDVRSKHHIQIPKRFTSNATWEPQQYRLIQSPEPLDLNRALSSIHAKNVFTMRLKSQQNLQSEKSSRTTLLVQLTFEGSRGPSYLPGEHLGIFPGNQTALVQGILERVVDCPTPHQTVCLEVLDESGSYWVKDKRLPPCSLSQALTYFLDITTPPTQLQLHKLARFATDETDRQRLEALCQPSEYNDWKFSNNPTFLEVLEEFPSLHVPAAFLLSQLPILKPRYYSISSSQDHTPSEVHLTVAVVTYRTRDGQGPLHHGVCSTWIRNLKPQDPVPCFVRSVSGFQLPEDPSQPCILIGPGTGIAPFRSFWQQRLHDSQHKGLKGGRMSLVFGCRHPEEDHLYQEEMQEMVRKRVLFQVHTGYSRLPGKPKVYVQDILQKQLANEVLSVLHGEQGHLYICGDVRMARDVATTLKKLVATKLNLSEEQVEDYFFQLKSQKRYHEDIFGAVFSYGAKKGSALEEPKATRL

[3] = target: T2, Nitric oxide synthase 3 (Bos taurus) (UniProt P29473); test: Inhibition of bovine recombinant eNOS expressed in Escherichia coli assessed as conversion of [gamma-14C]L-arginine to [14C]L-citrulline at 100 uM by radioactive assay relative to control; design: scale not given: the % may be the effect or the level left; method in brief: as §1
T2 sequence (whole entry): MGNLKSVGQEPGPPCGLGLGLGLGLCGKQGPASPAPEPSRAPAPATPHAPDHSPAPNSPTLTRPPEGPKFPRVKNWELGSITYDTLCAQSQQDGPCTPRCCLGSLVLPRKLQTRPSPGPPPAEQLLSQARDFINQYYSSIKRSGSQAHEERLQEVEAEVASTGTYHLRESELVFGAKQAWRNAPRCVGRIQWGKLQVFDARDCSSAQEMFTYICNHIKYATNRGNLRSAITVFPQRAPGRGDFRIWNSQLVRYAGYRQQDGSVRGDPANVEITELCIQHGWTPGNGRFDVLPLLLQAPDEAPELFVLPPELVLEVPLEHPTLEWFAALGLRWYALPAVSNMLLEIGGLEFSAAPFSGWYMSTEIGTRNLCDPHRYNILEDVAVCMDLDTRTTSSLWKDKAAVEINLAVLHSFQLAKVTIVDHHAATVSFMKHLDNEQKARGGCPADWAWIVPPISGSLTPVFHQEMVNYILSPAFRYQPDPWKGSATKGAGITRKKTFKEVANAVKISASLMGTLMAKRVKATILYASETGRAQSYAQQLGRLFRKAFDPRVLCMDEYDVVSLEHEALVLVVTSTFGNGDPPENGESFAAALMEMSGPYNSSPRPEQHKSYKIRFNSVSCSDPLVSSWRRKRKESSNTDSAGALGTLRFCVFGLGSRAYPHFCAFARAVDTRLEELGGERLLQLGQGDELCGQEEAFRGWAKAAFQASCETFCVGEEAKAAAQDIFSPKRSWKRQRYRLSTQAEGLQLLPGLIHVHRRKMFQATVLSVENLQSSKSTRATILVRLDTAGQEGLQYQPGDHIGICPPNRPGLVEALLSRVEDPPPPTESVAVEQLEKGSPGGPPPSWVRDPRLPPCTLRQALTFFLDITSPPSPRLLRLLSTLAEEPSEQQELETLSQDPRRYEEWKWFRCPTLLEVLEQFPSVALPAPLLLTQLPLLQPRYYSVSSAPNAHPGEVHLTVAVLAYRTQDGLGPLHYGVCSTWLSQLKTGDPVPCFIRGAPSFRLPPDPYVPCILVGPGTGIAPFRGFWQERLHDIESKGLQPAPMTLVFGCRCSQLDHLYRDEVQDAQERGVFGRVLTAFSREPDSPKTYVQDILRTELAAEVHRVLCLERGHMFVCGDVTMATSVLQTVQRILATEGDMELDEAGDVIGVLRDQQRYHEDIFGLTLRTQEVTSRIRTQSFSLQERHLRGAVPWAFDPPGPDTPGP

[4] = target: T1, Nitric oxide synthase, inducible (Mus musculus); test: Inhibition of mouse iNOS expressed in insect Sf9 cells assessed as residual activity at 100 uM by Griess assay relative to control
Method in brief: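 Murine iNOS produced in Sf9 insect cells. Buffer: 50 mM triethanolamine pH 7.5, 1 mM CHAPS, 10 mM 2-mercaptoethanol, 0.5 mM EDTA. Additions: 1 mM Mg2+, 5 µM FAD, 5 µM FMN, 0.5 mM NADPH, 10 µM H4B, 10 µg/ml CaM, 1 mM L-arginine. Compound at 100 µM final, 37 °C for 20 min. NADPH removed with LDH/pyruvate, then Griess read at 543 nm. Values are % of 1% DMSO control, 5 experiments.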

Nitric oxide synthase 1 (Rattus norvegicus), sequence (P29476 whole entry): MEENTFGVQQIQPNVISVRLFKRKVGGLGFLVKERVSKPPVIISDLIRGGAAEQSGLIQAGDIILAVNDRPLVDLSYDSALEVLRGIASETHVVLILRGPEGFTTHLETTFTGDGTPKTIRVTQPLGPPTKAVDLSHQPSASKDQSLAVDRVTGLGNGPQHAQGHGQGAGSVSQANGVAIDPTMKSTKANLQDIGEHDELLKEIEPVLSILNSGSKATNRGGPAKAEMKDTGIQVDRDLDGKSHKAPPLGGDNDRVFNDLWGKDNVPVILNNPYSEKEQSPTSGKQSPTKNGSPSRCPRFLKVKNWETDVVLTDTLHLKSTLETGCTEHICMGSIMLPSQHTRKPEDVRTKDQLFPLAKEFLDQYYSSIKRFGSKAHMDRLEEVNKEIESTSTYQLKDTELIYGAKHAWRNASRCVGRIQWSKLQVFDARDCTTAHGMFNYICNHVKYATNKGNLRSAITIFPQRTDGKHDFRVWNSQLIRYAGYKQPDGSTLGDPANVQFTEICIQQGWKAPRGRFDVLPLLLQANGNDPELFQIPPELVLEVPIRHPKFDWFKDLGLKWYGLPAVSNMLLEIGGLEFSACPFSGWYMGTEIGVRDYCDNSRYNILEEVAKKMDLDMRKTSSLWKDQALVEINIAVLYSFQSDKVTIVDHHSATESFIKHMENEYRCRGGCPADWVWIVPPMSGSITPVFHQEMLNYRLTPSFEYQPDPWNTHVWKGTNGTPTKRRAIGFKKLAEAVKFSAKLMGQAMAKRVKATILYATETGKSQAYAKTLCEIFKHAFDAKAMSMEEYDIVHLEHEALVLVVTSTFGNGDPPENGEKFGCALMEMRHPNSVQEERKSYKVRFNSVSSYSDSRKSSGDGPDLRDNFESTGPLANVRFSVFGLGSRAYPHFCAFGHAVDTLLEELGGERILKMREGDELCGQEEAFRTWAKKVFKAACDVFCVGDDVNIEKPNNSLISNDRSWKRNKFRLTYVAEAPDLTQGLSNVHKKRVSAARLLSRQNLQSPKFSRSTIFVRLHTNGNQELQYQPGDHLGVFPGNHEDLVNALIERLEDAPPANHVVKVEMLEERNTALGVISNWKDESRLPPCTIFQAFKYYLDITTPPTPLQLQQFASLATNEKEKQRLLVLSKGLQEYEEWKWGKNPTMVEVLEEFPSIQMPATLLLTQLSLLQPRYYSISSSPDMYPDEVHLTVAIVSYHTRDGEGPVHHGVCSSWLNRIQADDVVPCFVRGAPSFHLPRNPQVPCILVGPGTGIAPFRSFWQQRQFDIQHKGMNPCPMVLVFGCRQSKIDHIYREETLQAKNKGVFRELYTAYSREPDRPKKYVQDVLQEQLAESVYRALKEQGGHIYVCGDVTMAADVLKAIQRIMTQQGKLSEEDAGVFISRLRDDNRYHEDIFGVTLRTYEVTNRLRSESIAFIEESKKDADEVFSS

Row | SMILES | Activity [1] [%] | Activity [2] [%] | Activity [3] [%] | Activity [4] [%]
1 | CC1=CC2=NCC(C(=O)c3ccc(OCc4ccc(C#N)cc4)cc3)CN2C=C1.[O-][Cl+3]([O-])([O-])O (centres undefined) | 60 | 30 | 44 | –
2 | CC1=CC2=NCC(C(=O)c3ccc4cc(C)ccc4c3)CN2C=C1.[O-][Cl+3]([O-])([O-])O (centres undefined) | 69 | 13 | 48 | 90
3 | CC1=CC2=NCC(C(=O)c3ccc4ccccc4c3)CN2C=C1 (centres undefined) | – | – | – | 28
4 | COc1ccc(-c2ccc(C(=O)C3CN=C4C=C(C)C=CN4C3)cc2)cc1.Cl (centres undefined) | 29 | 13 | 15 | –
5 | CC(=N)NCc1cccc(CN)c1 | – | – | – | 3
6 | CC1=CC=CC2=NCC(C(=O)c3ccc(Br)cc3)CN12 (centres undefined) | – | – | – | 9
7 | CC1=CC=CC2=NCC(C(=O)c3ccc(F)cc3)CN12.[O-][Cl+3]([O-])([O-])O (centres undefined) | 83 | 66 | 71 | 83
8 | COc1ccc(C(=O)C2CN=C3C=CC=C(C)N3C2)cc1OC.[O-][Cl+3]([O-])([O-])O (centres undefined) | 100 | 91 | 81 | 95
9 | O=C(c1ccc2ccccc2c1)C1CN=C2C=CC=CN2C1 (centres undefined) | – | – | – | 97
10 | COc1ccc(C(=O)C2CN=C3C=C(C)C=CN3C2)cc1F.[O-][Cl+3]([O-])([O-])O (centres undefined) | 69 | 45 | 59 | –
11 | CC1=CC2=NCC(C(=O)c3ccc(-c4ccc(Br)cc4)cc3)CN2C=C1.[O-][Cl+3]([O-])([O-])O (centres undefined) | 10 | 19 | 65 | –
12 | CCSC(=N)N | – | – | – | 2
13 | CC1=CC2=NCC(C(=O)c3ccc(OCc4ccc(Br)cc4)cc3)CN2C=C1.Cl (centres undefined) | 62 | 62 | 77 | –
14 | CC1=CC=CC2=NCC(C(=O)c3ccc(C)cc3)CN12.[O-][Cl+3]([O-])([O-])O (centres undefined) | 76 | 66 | 84 | 99
15 | CC1=CC2=NCC(C(=O)c3ccc4cc(C)ccc4c3)CN2C(C)=C1.[O-][Cl+3]([O-])([O-])O (centres undefined) | 55 | 28 | 17 | –
16 | CC1=CC2=NCC(C(=O)c3ccc(F)cc3)CN2C=C1 (centres undefined) | – | – | – | 78
17 | N=C(NCCC[C@H](N)C(=O)O)N[N+](=O)[O-] | 2 | 15 | 5 | –
18 | CCCNC(=N)NCCC[C@H](N)C(=O)O | – | – | – | 88
19 | CC1=CC2=NCC(C(=O)c3ccc(-c4ccccc4)cc3)CN2C=C1 (centres undefined) | – | – | – | 40
20 | CC1=CC2=NCC(C(=O)c3ccc(OCc4ccc(Cl)cc4)cc3)CN2C=C1.[O-][Cl+3]([O-])([O-])O (centres undefined) | 49 | 25 | 2 | –
21 | CC1=CC2=NCC(C(=O)c3ccc(-c4ccc(C#N)cc4)cc3)CN2C=C1.Cl (centres undefined) | 43 | 18 | 18 | –
22 | COc1ccc2cc(C(=O)C3CN=C4C=C(C)C=CN4C3)ccc2c1 (centres undefined) | – | – | – | 72
23 | CC1=CC2=NCC(C(=O)c3ccc(Cl)cc3)CN2C=C1 (centres undefined) | – | – | – | 28
24 | CC1=CC2=NCC(C(=O)c3ccc(Br)cc3)CN2C=C1 (centres undefined) | – | – | – | 33
25 | O=C(c1ccc(Br)cc1)C1CN=C2C=CC=CN2C1 (centres undefined) | – | – | – | 92
26 | CC1=CC2=NCC(C(=O)c3ccccc3)CN2C=C1 (centres undefined) | – | – | – | 16
27 | O=C(c1ccc(Cl)c(Cl)c1)C1CN=C2C=CC=CN2C1.[O-][Cl+3]([O-])([O-])O (centres undefined) | 87 | 85 | 83 | 95
28 | CC1=CC2=NCC(C(=O)c3ccc(-c4ccc(Br)cc4)cc3)CN2C(C)=C1 (centres undefined) | 58 | 35 | 32 | –
29 | CC1=CC=CC2=NCC(C(=O)c3ccc4ccccc4c3)CN12 (centres undefined) | – | – | – | 75
